Screens: PubChem BioAssay, Sanford-Burnham Center for Chemical Genomics
HKDC1 activator: HKDC1 hexokinase activators, primary screen, biochemical, fluorescence, uHTS; Q2TB90; recombinant HKDC1, G6PDH/diaphorase resazurin fluorescence; active compounds read low; activity change, negative = activation, % at 20 µM; actives 0.056% (n = 340,000); AID 493187, 2011;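 active = activation of 40% or more at 20 µM, a change of -40% or lower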
Target sequence (Q2TB90 whole entry, looked up): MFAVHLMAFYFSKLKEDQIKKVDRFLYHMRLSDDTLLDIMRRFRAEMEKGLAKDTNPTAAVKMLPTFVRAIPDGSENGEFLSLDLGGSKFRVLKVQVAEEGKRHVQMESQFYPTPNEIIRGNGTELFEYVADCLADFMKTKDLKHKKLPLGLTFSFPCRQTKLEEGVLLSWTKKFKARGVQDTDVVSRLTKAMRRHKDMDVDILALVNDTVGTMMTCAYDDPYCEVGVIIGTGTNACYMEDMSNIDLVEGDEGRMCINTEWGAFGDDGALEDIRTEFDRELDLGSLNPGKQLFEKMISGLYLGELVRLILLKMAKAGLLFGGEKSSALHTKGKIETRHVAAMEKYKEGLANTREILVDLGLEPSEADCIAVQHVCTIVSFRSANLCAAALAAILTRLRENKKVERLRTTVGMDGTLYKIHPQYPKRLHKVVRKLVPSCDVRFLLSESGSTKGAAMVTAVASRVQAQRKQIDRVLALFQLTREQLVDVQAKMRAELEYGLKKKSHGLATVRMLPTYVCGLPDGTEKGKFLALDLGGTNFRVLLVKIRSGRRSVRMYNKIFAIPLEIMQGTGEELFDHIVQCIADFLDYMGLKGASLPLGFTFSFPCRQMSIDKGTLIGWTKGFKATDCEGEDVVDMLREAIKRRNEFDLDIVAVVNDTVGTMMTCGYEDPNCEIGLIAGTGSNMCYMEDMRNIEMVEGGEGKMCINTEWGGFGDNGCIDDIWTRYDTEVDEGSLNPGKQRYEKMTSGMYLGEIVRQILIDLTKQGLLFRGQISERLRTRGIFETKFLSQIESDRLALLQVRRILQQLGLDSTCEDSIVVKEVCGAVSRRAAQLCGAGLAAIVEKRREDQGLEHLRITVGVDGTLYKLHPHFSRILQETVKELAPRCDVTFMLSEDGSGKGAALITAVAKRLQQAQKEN
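Dosing: single compound dose of 20 µM, 1% DMSO final / Test system: in-house human HKDC1 enzyme, G6PDH and diaphorase coupling enzymes / Quantity: 5 µg/mL HKDC1 final / Incubation: enzyme reaction 90 min, room temperature, in dark / Buffer or medium: pH 8.0 Tris with MgCl2 / Detection: coupled resazurin-to-resorufin fluorescence, Ex 525/Em 613 nm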
* marks the source's active call; other numbers are inactive results. A selection follows.

SMILES	HKDC1 activator
Brc1ccc(C2N3CCCN23)cc1 (stereo not drawn)	-79.3*
CCOC(=O)c1c(-n2c(C)cc(C=C3C(=O)NC(=S)NC3=O)c2C)sc2c1CCCC2	58.6
COc1cc(O)cc2c1cc([N+](=O)[O-])c1c(C(=O)O)cc3c(c12)OCO3	35.8
Nc1c(Br)cc2c3c(cccc13)-c1ccccc1-2	70.5
O=C1NC(=S)NC(=O)C1=Cc1ccc2c(c1)CCN2CCCCl	59.0
CC[C@H](C)/C=C(C)/C=C/C1=CC2=C(Cl)C(=O)[C@](C)(OC(C)=O)C(=O)C2=CO1	58.9
CCN(CC)CCCNC(=O)c1c(O)c2ccccc2n(Cc2ccccc2)c1=O	83.3
CC(=NNC(=S)N1CC2CCC(CC2)C1)c1nccs1	-43.2*
O=c1nc(/C=C/c2ccc(Cl)cc2Cl)cc(C(F)(F)F)[nH]1	35.1
Cc1cc(O)c2c(c1)C(=O)C13C(=C2O)C(=O)[C@H]2[C@@H](O)[C@@H]1[C@H]1[C@H](O)[C@@H]3C(=O)C3=C(O)c4c(O)cc(C)cc4C(=O)C312 (stereo partly drawn)	67.4
